Experimental data reported in paper PMC5299031 (Structure (London, England : 1993), 2017).
Ends that are not written are not given here. * marks the point of attachment. FITC = O=C1OC2(c3ccc(O)cc3Oc3cc(O)ccc32)c2ccc(NC(=S)*)cc21

How the values were obtained:
[1] = test system: STK40 kinase-homology domain (aa 22–339); assay: Thermal shift assay; type: binding, human; conditions: summary statement (Highlights)
[2] = test system: partially purified full-length STK40; conditions: single ATP concentration (0.2mM); ref Murphy et al., 2014; cited from earlier work
[3] = test system: COP1 WD40 domain; assay: Flag-immunoprecipitation; type: cell-based, human; conditions: 293T cells; anti-Flag IP, western blot anti-COP1; Figure 1C lanes 6–8
[4] = molecular target: T1, purified human COP1 WD40 β propeller (386-731) (human, UniProt Q8NHY2 386-731); assay: fluorescence polarisation
T1 sequence (Q8NHY2 386-731): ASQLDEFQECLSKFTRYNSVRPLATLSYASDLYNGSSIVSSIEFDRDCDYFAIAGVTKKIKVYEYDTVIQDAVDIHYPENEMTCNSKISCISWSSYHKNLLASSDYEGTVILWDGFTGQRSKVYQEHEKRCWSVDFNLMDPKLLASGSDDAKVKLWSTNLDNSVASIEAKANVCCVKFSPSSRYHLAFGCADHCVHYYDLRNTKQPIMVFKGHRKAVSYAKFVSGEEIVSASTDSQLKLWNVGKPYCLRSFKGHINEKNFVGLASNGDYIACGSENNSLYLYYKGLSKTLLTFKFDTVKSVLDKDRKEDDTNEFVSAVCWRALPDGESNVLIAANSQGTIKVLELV

[5] = molecular target: T1, purified human COP1 WD40 β propeller …; assay: fluorescence polarisation; remark: listed apart in the source
[6] = test system: endogenous COP1; assay: Flag-immunoprecipitation in 293T cells: endogenous COP1; type: cell-based, human; conditions: anti-Flag IP, western blot anti-COP1, Figure 1C, black arrow
Method in brief: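 Human 293T cells grown in standard medium were transiently transfected with Flag-tagged STK40 constructs in pcDNA3.0 plus COP1 in pTriEx1.1. Lysates and eluates were run on 4–20% gradient gels and immunoblotted for Flag and COP1.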

[7] = molecular target: COP1 WD40 domain (386–731); type: binding, human; conditions: same competition assay; 25 nM FITC-peptide, 1500 nM COP1 WD40 (386–731)

What does the source list for `Nc1ncnc2c1ncn2[C@@H]1O[C@H](COP(=O)(O)OP(=O)(O)OP(=O)(O)O)[C@@H](O)[C@H]1O` [ATP]?
ATP binding by STK40 kinase homology domain [1]: does not bind ATP; ATP binding by full-length STK40 [2]: no ATP binding

Which “association with / recovery of COP1 WD40 domain” value [3] does the source give for “SSLSGPLQVVPDI [12 residue peptide fused to GFP]” here?
The value was “recovers the COP1 WD40 domain, but less efficiently than full-length STK40”.

For {FITC}-SSLSGPLQVVPD [STK40 peptide FITC-SSLSGPLQVVPD], which Kd [4] is on record?
Its Kd is 3.1 ± 0.6 µM.

B1: purified STK40 KHD+20 (22-359) (domain or fragment, human, UniProt Q8N2I9 22-359, looked up)
chain: SGISGNNAKRAGPFILGPRLGNSPVPSIVQCLARKDGTDDFYQLKILTLEERGDQGIESQEERQGKMLLHTEYSLLSLLHTQDGVVHHHGLFQDRTCEIVEDTESSRMVKKMKKRICLVLDCLCAHDFSDKTADLINLQHYVIKEKRLSERETVVIFYDVVRVVEALHQKNIVHRDLKLGNMVLNKRTHRITITNFCLGKHLVSEGDLLKDQRGSPAYISPDVLSGRPYRGKPSDMWALGVVLFTMLYGQFPFYDSIPQELFRKIKAAEYTIPEDGRVSENTVCLIRKLLVLDPQQRLAAADVLEALSAIIASWQSLSSLSGPLQVVPDIDDQMSNAD
With B1 as the molecule, how does the Ki [5] read?
Its Ki is 1.2 ± 0.1 µM.

B2: Full-length STK40: N-terminal Flag-tagged full-length STK40 (FLAG, HA tags in HeLa tandem IP) (protein)
chain: MKRRASDRGAGETSARAKALGSGISGNNAKRAGPFILGPRLGNSPVPSIVQCLARKDGTDDFYQLKILTLEERGDQGIESQEERQGKMLLHTEYSLLSLLHTQDGVVHHHGLFQDRTCEIVEDTESSRMVKKMKKRICLVLDCLCAHDFSDKTADLINLQHYVIKEKRLSERETVVIFYDVVRVVEALHQKNIVHRDLKLGNMVLNKRTHRITITNFCLGKHLVSEGDLLKDQRGSPAYISPDVLSGRPYRGKPSDMWALGVVLFTMLYGQFPFYDSIPQELFRKIKAAEYTIPEDGRVSENTVCLIRKLLVLDPQQRLAAADVLEALSAIIASWQSLSSLSGPLQVVPDIDDQMSNADSSQEAKVTEECSQYEFENYMRQQLLLAEEKSSIHDARSWVPKRQFGSAPPVRRLGHDAQPMTSLDTAILAQRYLRK
modifications: left off: Flag, N-terminal, kept
For B2, which “immunoprecipitation with endogenous COP1” value [6] is on record?
The value was “immunoprecipitates with endogenous COP1”.

B3: KHD containing a C-terminal extension of 20 amino acids: KHD containing a C-terminal extension of 20 amino acids encompassing the COP1-binding peptide (protein)
chain: B1 chain
modifications: left off: His tag, N-terminal, cleaved
For B3, which “apparent Ki relative to isolated STK40 peptide (in words)” value [7] is on record?
The value was “lower apparent Ki than the isolated peptide”.

B4: KHD: construct of STK40 containing only the central kinase homology domain (KHD) (protein)
chain: SGISGNNAKRAGPFILGPRLGNSPVPSIVQCLARKDGTDDFYQLKILTLEERGDQGIESQEERQGKMLLHTEYSLLSLLHTQDGVVHHHGLFQDRTCEIVEDTESSRMVKKMKKRICLVLDCLCAHDFSDKTADLINLQHYVIKEKRLSERETVVIFYDVVRVVEALHQKNIVHRDLKLGNMVLNKRTHRITITNFCLGKHLVSEGDLLKDQRGSPAYISPDVLSGRPYRGKPSDMWALGVVLFTMLYGQFPFYDSIPQELFRKIKAAEYTIPEDGRVSENTVCLIRKLLVLDPQQRLAAADVLEALSAIIASWQSLS
modifications: left off: His tag, N-terminal, cleaved
With B4 as the molecule, how does the “association with / recovery of COP1 WD40 domain” value [3] read?
Its value is “unable to recover detectable quantities of the COP1 WD40 domain”.
